Experimental data published in ChEMBL document CHEMBL1131138, “A novel class of orally active non-peptide bradykinin B2 receptor antagonists. 3. Discovering bioisosteres of the imidazo[1,2-a] pyridine moiety” (J Med Chem, 1998).

Columns and labels:
[1] = target: T1, B2 bradykinin receptor (Cavia porcellus, UniProt O70526); assay: Concentration required to inhibit specific binding of [ 3H]BK (0.06 nM) to Bradykinin receptor B2 in guinea pig ileum membrane preparations by 50%.; type: cell membranes
T1 sequence (O70526 whole entry): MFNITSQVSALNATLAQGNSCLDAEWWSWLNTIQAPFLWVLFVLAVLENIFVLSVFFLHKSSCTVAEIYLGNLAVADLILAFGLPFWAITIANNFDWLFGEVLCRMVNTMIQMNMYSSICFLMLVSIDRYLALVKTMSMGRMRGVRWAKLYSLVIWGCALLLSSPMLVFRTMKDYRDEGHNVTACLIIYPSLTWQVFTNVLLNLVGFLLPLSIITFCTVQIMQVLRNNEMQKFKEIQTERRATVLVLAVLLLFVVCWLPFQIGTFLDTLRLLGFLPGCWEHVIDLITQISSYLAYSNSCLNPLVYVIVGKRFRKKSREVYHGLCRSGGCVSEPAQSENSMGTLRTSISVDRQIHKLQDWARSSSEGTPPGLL
Outline: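 Ileal membranes from male Hartley guinea pigs (0.2 mg protein/mL) in TES buffer pH 6.8 with phenanthroline, bacitracin, DTT, captopril and BSA. Incubated with 0.06 nM [3H]BK plus compound for 60 min at room temperature, then filtered through GF/B and counted by scintillation.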

[2] = target: T2, B2 bradykinin receptor (Homo sapiens, UniProt P30411); assay: Concentration required to inhibit specific binding of [3H]BK (1.2 nM) to A-431 cells (human epidermoid carcinoma) which express Bradykinin receptor B2 by 50%.; type: cell-based
T2 sequence (P30411 whole entry): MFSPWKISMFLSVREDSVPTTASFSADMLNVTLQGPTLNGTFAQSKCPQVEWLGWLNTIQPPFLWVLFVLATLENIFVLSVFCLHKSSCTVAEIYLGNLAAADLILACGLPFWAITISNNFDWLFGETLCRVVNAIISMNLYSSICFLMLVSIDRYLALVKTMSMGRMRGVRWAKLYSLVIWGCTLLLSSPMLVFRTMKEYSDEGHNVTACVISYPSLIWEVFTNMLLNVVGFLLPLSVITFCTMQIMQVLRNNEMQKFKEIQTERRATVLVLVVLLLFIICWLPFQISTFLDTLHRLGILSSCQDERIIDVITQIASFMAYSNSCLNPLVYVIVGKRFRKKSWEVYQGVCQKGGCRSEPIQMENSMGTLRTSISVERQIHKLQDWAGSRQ

[3] = target: T2, B2 bradykinin receptor; assay: Inhibition specific binding of [3H]BK (1.0 nM) to human Bradykinin receptor B2 which was expressed in CHO (Chinese hamster ovary) cells by 50%.; type: cell-based
Outline: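 CHO (dhfr−) cells stably expressing human B2 receptor, seeded at 3.0 × 10^4 cells/well and cultured 1 day. Whole cells incubated with 1.0 nM [3H]BK plus compound for 2 h at 4 °C in HEPES/N-methyl-D-glucamine buffer pH 7.2 with bacitracin, enalaprilat and BSA. Washed, solubilized in SDS/NaOH and counted. Nonspecific binding with 1 μM BK; DMSO below 3%; three experiments.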

[4] = system: Cavia porcellus; assay: In vivo inhibition of Bradykinin induced Bronchoconstriction in anaesthetized guinea pig following 1 mg/kg p.o.; type: functional; conditions: route oral
Outline: (§1)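 Male Hartley guinea pigs (470–750 g), fasted overnight, anesthetized with ip pentobarbital (30 mg/kg) and ventilated at 10 mL/kg, 60 breaths/min. Given alcuronium (0.5 mg/kg iv) and propranolol (10 mg/kg sc). BK 5 μg/kg iv, with bronchoconstriction read as peak pulmonary insufflation pressure (modified Konzett–Rössler).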

[5] = system: Cavia porcellus; assay: Inhibition of Bradykinin induced Bronchoconstriction in anaesthetized guinea pig at 0.32mg/kg, po; type: functional; outline: as §1

Row | Structure (SMILES) | IC50 [1] [nM] | IC50 [2] [nM] | IC50 [3] [nM] | inhibition in vivo at 1 mg/kg [4] [%] | inhibition in vivo at 0.32 mg/kg [5] [%]
1 | CNC(=O)c1ccc(/C=C/C(=O)NCC(=O)N(C)c2ccc(Cl)c(COc3cccc4cnc(C)nc34)c2Cl)cc1 | 110 | 59 | 56 |  | 
2 | CNC(=O)c1ccc(/C=C/C(=O)NCC(=O)N(C)c2ccc(Cl)c(COc3cccc4c3nc(C)n4C)c2Cl)cc1 | 9.1 | 43 | 67 |  | 
3 | Cc1ccc2cccc(OCc3c(Cl)ccc(N(C)C(=O)CNC(=O)/C=C/c4ccc(C(=O)Nc5cccnc5)cc4)c3Cl)c2n1 | 0.62 |  | 7.5 | 46.8 | 
4 | CNC(=O)c1ccc(/C=C/C(=O)NCC(=O)N(C)c2ccc(Cl)c(COc3cccc4cnc(C)cc34)c2Cl)cc1 | > 10000 | > 10000 |  |  | 
5 | CNC(=O)c1ccc(/C=C/C(=O)NCC(=O)N(C)c2ccc(Cl)c(COCc3cccc(C)n3)c2Cl)cc1 | > 10000 | > 10000 | > 10000 |  | 
6 | Cc1ccc2cccc(OCc3c(Cl)ccc(N(C)C(=O)CNC(=O)/C=C/c4ccc(N5CCCC5=O)cc4)c3Cl)c2n1 | 0.55 |  | 3.2 | 85.3 | 44.7
7 | Cc1ccc2cccc(OCc3c(C)ccc(N(C)C(=O)CNC(=O)/C=C/c4ccc(N5CCCC5=O)cc4)c3C)c2n1 | 0.47 |  | 9.3 | 94.9 | 75.7
8 | Cc1ccc2cccc(OCc3c(Cl)ccc(N(C)C(=O)CNC(=O)/C=C/c4ccc(/C=C/c5ccncc5)nc4)c3Cl)c2n1 | 0.76 |  | 0.51 | 87.3 | 43.6
9 | CNC(=O)c1ccc(/C=C/C(=O)NCC(=O)N(C)c2ccc(C)c(COc3cccc4ccc(C)nc34)c2C)cc1 | 0.97 |  | 4.8 | 90.5 | 79
10 | CNC(=O)c1ccc(/C=C/C(=O)NCC(=O)N(C)c2ccc(Cl)c(COc3cccnc3-n3c(C)ccc3C)c2Cl)cc1 | 350 | 3500 | 2000 |  | 
11 | COc1nc2c(OCc3c(Cl)ccc(N(C)C(=O)CNC(=O)/C=C/c4ccc(C(=O)N(C)C)cc4)c3Cl)cccc2n1C | 0.94 |  | 14 | 87.7 | 
12 | CC(=O)Nc1ccc(/C=C/C(=O)NCC(=O)N(C)c2ccc(C)c(COc3cccc4ccc(C)nc34)c2C)cn1 | 0.82 |  | 8.5 | 98.2 | 55.5
13 | CNC(=O)c1ccc(/C=C/C(=O)NCC(=O)N(C)c2ccc(Cl)c(COc3cccc4ccc(C)nc34)c2Cl)cn1 | 0.68 |  | 4.6 | 93.9 | 68.4
14 | CNC(=O)c1ccc(/C=C/C(=O)NCC(=O)N(C)c2ccc(Cl)c(COc3cccc4ncc(C)nc34)c2Cl)cc1 | 1 | 3.1 | 5.2 |  | 
15 | CC(=O)Nc1ccc(/C=C/C(=O)NCC(=O)N(C)c2ccc(Cl)c(COc3cccc4ccc(C)nc34)c2Cl)cn1 [FR-173657] | 0.46 |  | 1.4 | 94.4 | 73.2
16 | CNC(=O)c1ccc(/C=C/C(=O)NCC(=O)N(C)c2ccc(Cl)c(COc3cccc4nc(C)cnc34)c2Cl)cc1 | 170 | 4300 | 2900 |  | 

Row | Structure (SMILES) | IC50 [1] [nM] | IC50 [2] [nM] | IC50 [3] [nM] | inhibition in vivo at 1 mg/kg [4] [%] | inhibition in vivo at 0.32 mg/kg [5] [%]
17 | CNC(=O)c1ccc(/C=C/C(=O)NCC(=O)N(C)c2ccc(Cl)c(COc3cccc4oc(C)nc34)c2Cl)cc1 | 380 | 860 | 1100 |  | 
18 | COc1nc2c(OCc3c(Cl)ccc(N(C)C(=O)CNC(=O)/C=C/c4ccc(NC(C)=O)nc4)c3Cl)cccc2n1C | 0.65 |  | 4.2 | 55.4 | 
19 | Cc1ccc2cccc(OCc3c(Cl)ccc(N(C)C(=O)CNC(=O)/C=C/c4ccc(C(=O)Nc5ccncc5)cc4)c3Cl)c2n1 | 1.1 |  | 1.8 | 29.5 | 
20 | CC(=O)Nc1ccc(/C=C/C(=O)NCC(=O)N(C)c2ccc(Cl)c(COc3cccc4ccc(C)nc34)c2Cl)cc1 | 0.5 |  | 1.9 | 80 | 33.2
21 | Cc1ccc2cccc(OCc3c(Cl)ccc(N(C)C(=O)CNC(=O)/C=C/c4ccc(C(=O)N(C)C)cc4)c3Cl)c2n1 | 1.3 |  | 3.9 | 89.7 | 50.8
22 | Cc1ccc2cccc(OCc3c(Cl)ccc(N(C)C(=O)CNC(=O)/C=C/c4ccc(NC(=O)c5ccncc5)nc4)c3Cl)c2n1 | 3.3 |  | 2.8 | 68.8 | 
23 | Cc1ccc2cccc(OCc3c(Cl)ccc(N(C)C(=O)CNC(=O)/C=C/c4cccnc4)c3Cl)c2n1 | 0.79 |  | 470 | 97.2 | 63.7
24 | Cc1ccc2cccc(OCc3c(Cl)ccc(N(C)C(=O)CNC(=O)/C=C/c4ccc(C(=O)Nc5ccncc5)nc4)c3Cl)c2n1 | 15 |  | 2.5 | 60 | 
25 | Cc1ccc2cccc(OCc3c(Cl)ccc(N(C)C(=O)CNC(=O)/C=C/c4cccc(C(=O)N(C)C)c4)c3Cl)c2n1 | 1.1 | 14 |  |  | 
26 | Cc1ccc2cccc(OCc3c(Cl)ccc(N(C)C(=O)CNC(=O)/C=C/c4ccc(N5CCCC5=O)nc4)c3Cl)c2n1 | 0.13 |  | 5.2 | 89.9 | 68.6
27 | Cc1ccc2cccc(OCc3c(Cl)ccc(N(C)C(=O)CNC(=O)/C=C/c4ccccc4)c3Cl)c2n1 | 0.69 |  | 340 | 25.2 | 
28 | CNC(=O)c1ccc(/C=C/C(=O)NCC(=O)N(C)c2ccc(Cl)c(COc3cccc4ccc(C)nc34)c2Cl)cc1 | 0.51 | 1.3 | 1.1 | 81.9 | 67.4
29 | COc1nc2c(OCc3c(C)ccc(N(C)C(=O)CNC(=O)/C=C/c4ccc(NC(C)=O)nc4)c3C)cccc2n1C | 0.94 |  | 8.5 | 98.4 | 75.2
30 | CNC(=O)c1ccc(/C=C/C(=O)NCC(=O)N(C)c2ccc(Cl)c(COc3ccc4ccc(C)nc4c3)c2Cl)cc1 | > 10000 | > 10000 |  |  | 
31 | Cc1cnc2cccc(OCc3c(Cl)ccc(N(C)C(=O)CNC(=O)/C=C/c4ccc(N5CCCC5=O)cc4)c3Cl)c2n1 | 1.1 |  | 26 |  | 
